What all share (type): functional
Test [1] has as its system M14. The test can be described thus: Growth inhibition of human M14 cells at 10^-5 M after 48 hrs by Sulforhodamine B assay relative to control. The following applies: M14, 48 h, read-out: GI. In short, it runs like this: (§1)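 Single-dose screen at 10⁻⁵ M. Cells are preincubated 24 h at 37 °C in 5% CO2, then exposed to the compound, diluted from a DMSO stock into medium with gentamicin, for 48 h. Adherent cells are fixed with cold TCA (final 10%) and suspension cells with TCA (final 16%). Cells are stained with 0.4% SRB in 1% acetic acid and bound dye is read at 515 nm. Percent growth inhibition is taken against control wells and time-zero plates.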
In general terms: The SRB assay estimates cell density from bound dye.

Test [2] deals with LOX IMVI. In words: Growth inhibition of human LOXIMVI cells at 10^-5 M after 48 hrs by Sulforhodamine B assay relative to control. Particulars: read-out: GI. In a few lines:
as §1

In test [3] the test system is SF-539. The test can be described thus: Growth inhibition of human SF539 cells at 10^-5 M after 48 hrs by Sulforhodamine B assay relative to control. Particulars: SF-539, 48 h, read-out: GI. In short, it runs like this: (§2)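 Single-dose primary screen at 10⁻⁵ M across 49 lines. Cells were plated 24 h beforehand, with a TCA-fixed time-zero plate, then exposed 48 h at 37 °C, 5% CO2. Cells were fixed with cold TCA, stained with SRB and read at 515 nm. Percent growth was calculated against time-zero and untreated-control absorbances.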

Test [4] deals with SF-268. In words: Growth inhibition of human SF268 cells at 10^-5 M after 48 hrs by Sulforhodamine B assay relative to control. Particulars: SF-268, 48 h, read-out: GI. In short, it runs like this: as §2
For test [5], the system named is SW-620. The test can be described thus: Growth inhibition of human SW620 cells at 10^-5 M after 48 hrs by Sulforhodamine B assay relative to control. The following applies: SW-620, 48 h, read-out: GI. In a few lines: as §2
Test [6] deals with HT-29. In words: Growth inhibition of human HT-29 cells at 10^-5 M after 48 hrs by Sulforhodamine B assay relative to control. Particulars: HT-29, 48 h, read-out: GI. In a few lines:
as §1

The subject of test [7] is NCI-H460. In words: Growth inhibition of human NCI-H460 cells at 10^-5 M after 48 hrs by Sulforhodamine B assay relative to control. The following applies: NCI-H460, 48 h, read-out: GI. In a few lines: as §2
Test [8] has as its system NCI-H23. The test can be described thus: Growth inhibition of human NCI-H23 cells at 10^-5 M after 48 hrs by Sulforhodamine B assay relative to control. The following applies: NCI-H23, 48 h, read-out: GI. In short, it runs like this: as §2
The subject of test [9] is A549. The test can be described thus: Growth inhibition of human A549/ATCC cells at 10^-5 M after 48 hrs by Sulforhodamine B assay relative to control. The following applies: A549, 48 h, read-out: GI. In short, it runs like this:
as §1

Test [10] concerns CCRF-CEM. In words: Growth inhibition of human CCRF-CEM cells at 10^-5 M after 48 hrs by Sulforhodamine B assay relative to control. The following applies: read-out: GI. In a few lines: as §1
Test [11] relates to MDA-MB-468. In words: Growth inhibition of human MDA-MB-468 cells at 10^-5 M after 48 hrs by Sulforhodamine B assay relative to control. Particulars: MDA-MB-468, 48 h, read-out: GI. In a few lines: as §2
The test system of test [12] is MCF7. In words: Growth inhibition of human MCF7 cells at 10^-5 M after 48 hrs by Sulforhodamine B assay relative to control. Particulars: MCF7, 48 h, read-out: GI. In short, it runs like this: as §1
In test [13] the test system is SN12C. The test can be described thus: Growth inhibition of human SN12C cells at 10^-5 M after 48 hrs by Sulforhodamine B assay relative to control. Particulars: read-out: GI. In a few lines:
as §2

In test [14] the test system is ACHN. In words: Growth inhibition of human ACHN cells at 10^-5 M after 48 hrs by Sulforhodamine B assay relative to control. The following applies: read-out: GI. In short, it runs like this: as §1
Test [15] deals with OVCAR-8. In words: Growth inhibition of human OVCAR8 cells at 10^-5 M after 48 hrs by Sulforhodamine B assay relative to control. Particulars: OVCAR-8, 48 h, read-out: GI. In short, it runs like this:
as §2

For test [16], the system named is OVCAR-5. The test can be described thus: Growth inhibition of human OVCAR5 cells at 10^-5 M after 48 hrs by Sulforhodamine B assay relative to control. The following applies: OVCAR-5, 48 h, read-out: GI. In a few lines: as §2
In test [17] the test system is Malme-3M. In words: Growth inhibition of human MALME-3M cells at 10^-5 M after 48 hrs by Sulforhodamine B assay relative to control. The following applies: read-out: GI. In a few lines:
as §1

Structures are written as SMILES.

For `Clc1nc(-c2ccccn2)nc2sc3c(c12)CCCCCC3`, the inhibition of growth at 10 µM in [1] was 13.2%; in test [2], 32.2%; in test [3], 2.75%; in test [4], 5.35%; in test [5], -2.34%; in test [6], 0.67%. In addition, the inhibition of growth at 10 µM in test [7] was found to be 9.1%; in test [8], 17.6%; in test [9], 0.18%; in test [10] it was 27.6%; in test [11] it was 184%; in test [12] it was 46%. Besides, the inhibition of growth at 10 µM is 15.1% in [13]; 120% in test [14]; 12.9% in test [15]; -7.94% in [16]; 5.75% in test [17].

With `NNc1nc(-c2ccncc2)nc2sc3c(c12)CCCCCC3`, the inhibition of growth at 10 µM in test [1] is -11.9%; in [2], 5.88%; in test [3], -14.8%; in test [4] it was -17.8%; in test [5], -8.49%; in test [6], 13.2%. In addition, the inhibition of growth at 10 µM was -4.36% in test [7]; 7.74% in test [8]; -1.81% in test [9]; 25.9% in test [10]; 20.1% in test [11]; 5.87% in test [12]. In addition, the inhibition of growth at 10 µM in test [13] was 4.3%; in [14] it was 8.69%; in test [15], 2.51%; in test [16], -0.54%; in [17], 2.19%.

As for `CN1CCN(c2nc(-c3ccccn3)nc3sc4c(c23)CCCCCC4)CC1`, the inhibition of growth at 10 µM was 6.12% in test [1]; 4.93% in test [2]; 37.4% in test [3]; -1.9% in [4]; -1.34% in test [5]; 5.9% in test [6]. The inhibition of growth at 10 µM in [7] was determined as 2.79%; in [8], 16%; in test [9] it was 22.6%; in test [10], 5.41%; in test [11], 5.4%; in test [12] it was 50.4%. Besides, the inhibition of growth at 10 µM in test [13] was 3.33%; in [14], 4.94%; in test [15], -1.5%; in test [16], 2.04%; in test [17], -0.36%.

For the molecule `c1ccc(N2CCN(c3nc(-c4ccccn4)nc4sc5c(c34)CCCCCC5)CC2)cc1`, the inhibition of growth at 10 µM in [1] was determined as 27.1%; in [2] it was 42.2%; in test [3] it was 12.6%; in [4], 20.4%; in test [5], 24%; in [6], 42%. Further, the inhibition of growth at 10 µM is 46% in test [7]; 37% in test [8]; 68.2% in [9]; 31% in [10]; 30.1% in test [11]; 89.2% in [12]. The inhibition of growth at 10 µM in [13] is 28.9%; in test [14] it was 56.1%; in test [15], 44.5%; in test [16], 36.8%; in [17], 7.96%.

Turning to `c1cc(-c2nc(N3CCOCC3)c3c4c(sc3n2)CCCCCC4)ccn1`, the inhibition of growth at 10 µM in test [1] is -15.4%; in [2], 11.6%; in test [3] it was 15.8%; in test [4], 4.06%; in test [5] it was -9.82%; in test [6], 17.6%. For the same molecule, the inhibition of growth at 10 µM is 8.02% in test [7]; 8.29% in [8]; 24.9% in test [9]; 2.07% in test [10]; 11.8% in [11]; 28.5% in [12]. Also, the inhibition of growth at 10 µM in test [13] was 19.3%; in [14], 17.1%; in test [15] it was 15.3%; in [16] it was -1.32%; in [17], -1.71%.

The record behind these values is ChEMBL document CHEMBL2375304, “Synthesis and anticancer activity of novel 2-pyridyl hexahyrocyclooctathieno[2,3-d]pyrimidine derivatives” (2013).
